Laboratory results reported in paper PMC9398096 (Molecular Cancer Therapeutics, 2021).
Where “and” joins values, the source holds several entries; their conditions need not be identical. Equal values may be shown once. Read-outs that look alike come from different tables or passages of the source.

What was measured:
[1] = tested on: LINE-1 methylation in SKM1 cells; assay: LINE-1 methylation by bisulfite pyrosequencing in SKM1 cells; type: cell-based, human; settings: 100 nmol/L, untreated 82.7%
[2] = tested on: LINE-1 methylation in MDS-L cells; assay: LINE-1 methylation by bisulfite pyrosequencing in MDS-L cells; type: cell-based, human; settings: 100 nmol/L; for LINE-1 methylation level: untreated 88.9%
HL60 cells = assay: HL60 xenograft mouse model; type: in vivo, BALB/c Rag-2/JAK3 double-deficient (BRJ) mice; settings: for LINE-1 methylation in bone marrow cells / hemoglobin levels: DAC 1.0 mg/kg or OR21 2.7 mg/kg twice weekly; for LINE-1 methylation in bone marrow cells: vehicle 83.7%; for hemoglobin levels: at the time of sacrifice, vehicle 17.5 g/dL; for human CD45-positive cells in PB: day 37, vehicle 2.96%; for CD11b-positive cells in PB: late treatment from day +28, days +35 to +40, vehicle 43.3%
[3] = Stability of the base moiety in an aqueous environment; settings: pH 6
[4] = Pharmacokinetics in cynomolgus monkeys; type: in vivo, cynomolgus monkey
[5] = mice, Supplementary Table S4, cited from earlier work
[6] = Long-term administration safety in BALB/c mice; type: in vivo; settings: for anemia (hematopoietic toxicity) / survival on long-term administration: high dose: DAC 2.5 mg/kg or OR21 7.5 mg/kg
In short: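 Non-immunodeficient BALB/c mice received long-term dosing of the test compound at 7.5 (high) or 3.7 (low) mg/kg, or a reference hypomethylating agent at 2.5 or 1.25 mg/kg. Anemia and survival were monitored while dosing continued, through at least day 57.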

HL60R cells = assay: HL60R xenograft model; type: in vivo, mice
MDS-L cells = assay: Flow cytometry of differentiation markers CD11b and HLA-DR; type: cell-based, human
MDS and AML cells [7] = assay: Apoptosis of MDS and AML cells; type: cell-based, human
DNMT1 = assay: Western blot of DNMT1 in MDS and AML cell lines; type: cell-based, human; settings: 100 or 500 nmol/L; MDS-L, SKM1, HL60, THP-1
[8] = tested on: LINE-1 methylation in Kasumi-1 cells; assay: LINE-1 methylation by pyrosequencing in Kasumi-1 cells; type: cell-based, human; settings: 500 nmol/L, untreated 90.7%
SKM1 cells = assay: SKM1 xenograft mouse model; type: in vivo, BALB/c Rag-2/JAK3 double-deficient (BRJ) mice; settings: twice weekly from day 7 posttransplantation
[9] = tested on: AZA-resistant HL60 (HL60R) cells; assay: AZA-resistant HL60; type: cell-based, human; settings: in vitro; similar extent as DAC, more effectively than AZA
[10] = tested on: LINE-1 methylation in THP-1 cells; assay: LINE-1 methylation by pyrosequencing in THP-1 cells; type: cell-based, human; settings: 500 nmol/L, untreated 69.0%
[11] = tested on: LINE-1 methylation in HL60 cells; assay: LINE-1 methylation by pyrosequencing in HL60 cells; type: cell-based, human; settings: 500 nmol/L, untreated 83.7
MDS and AML cells [12] = assay: Cell proliferation; type: cell-based, human; settings: dose-dependent
In short: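 Growth of MDS and AML cell lines was measured by CCK-8 assay after 72 hours of treatment across a dose range. IC50 was derived by nonlinear regression of the dose–response curves.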

[13] = tested on: LINE-1 methylation in KG1a cells; assay: LINE-1 methylation by pyrosequencing in KG1a cells; type: cell-based, human; settings: 500 nmol/L, untreated 89.1%
[14] = DAC 1.0 mg/kg or OR21 2.7 mg/kg twice weekly from day 5, vehicle 44 days
[15] = DAC 1.0 mg/kg or OR21 2.7 mg/kg twice weekly from day 5
[16] = higher dose: DAC 2.0 mg/kg or OR21 5.4 mg/kg, vehicle 48 days

Structure (SMILES)	LINE-1 methylation level [1]	LINE-1 methylation levels, effect of treatment [2]	LINE-1 methylation level [2] [%]	median overall survival (HL60 cells; [14]) [days]	LINE-1 methylation in bone marrow cells (HL60 cells) [%]	hemoglobin levels (HL60 cells)	human CD45-positive cells in PB (HL60 cells; [15]) [%]	median overall survival (HL60 cells; [16]) [days]	CD11b-positive cells in PB (HL60 cells) [%]	half-life [3] [h]	anemia (hematopoietic toxicity) [6]	survival on long-term administration [6]	other results
Nc1ncn([C@@H]2O[C@H](CO)[C@@H](O)[C@H]2O)c(=O)n1 [AZA, azacitidine]	72.1%	did not decrease	88.8										
Nc1ncn([C@H]2C[C@H](O)[C@@H](CO)O2)c(=O)n1 [DAC, decitabine, reference compound]	58.4% and 66.9%		75.2	46.5	56.3	15.6 g/dL and 15.6 (±1.22) g/dL	1.67	32	75.7	~20	severe anemia	died within 80 days	AUC ([4]; 10.9 μmol/kg (1.67 mg/kg) intravenous): 0.49 (±0.17) μmol/L/hour; enteric bioavailability ([4]; higher dose): did not result in enteric bioavailability; peak plasma concentration of DAC ([5]; administration of 0.88 μmol/L/kg DAC (calculated as an AUC equivalent to that of released DAC)): 0.64 µmol/L; anemia ([6]; low dose: DAC 1.25 mg/kg or OR21 3.7 mg/kg): more likely than OR21-treated mice to develop anemia; toxicity (HL60R cells): severe toxicity
CC[Si](CC)(CC)OC[C@H]1O[C@@H](n2cnc(N)nc2=O)C[C@@H]1O [OR21, 5′-O-triethylsilyl-2′-deoxy-5-azacytidine]	66.9%	significantly decreased	74.2	49	63.0	17.1 g/dL and 17.1(±0.31) g/dL	0.75	57	65.5	20	developed anemia by day 29, but recovered by day 57	all were still alive after 80 days	expression of CD11b (MDS-L cells): upregulated; expression of HLA-DR (MDS-L cells): downregulated; apoptosis (MDS and AML cells [7]; MDS and AML cells, dose-dependent): induced apoptosis; apoptosis of primary cells (MDS and AML cells [7]; primary MDS and AML cells): induced apoptosis of primary MDS and AML cells; DNMT1 levels versus untreated cells (DNMT1): markedly lower; LINE-1 methylation level [8]: 78.6%; human CD45-positive cells in peripheral blood (SKM1 cells; day 28, vehicle 6.40%): 0.31%; median overall survival (SKM1 cells; vehicle 29 days): > 53 days; growth of HL60R cells [9]: inhibited growth; LINE-1 methylation level [10]: 64.6%; LINE-1 methylation level [11]: 76.0%; AUC ([4]; 10.9 μmol/kg (3.75 mg/kg) duodenal administration): 0.25 (±0.14) μmol/L/hour; AUC ([4]; 9.0 mg/kg (26.3 μmol/kg) duodenal administration): 0.45 ± 0.23 µmol/L/h; AUC of released DAC ([5]; intraperitoneal 1.59 μmol/L/kg OR21): 0.38 µmol/L/h; peak plasma concentration of DAC ([5]; intraperitoneal administration of 1.59 μmol/L/kg OR21): 0.43 µmol/L; cell growth (MDS and AML cells [12]): inhibited growth; LINE-1 methylation level [13]: 82.4%; survival (HL60R cells; P = 0.0188): significantly prolonged survival
